The list is not random: actives were taken first. Their share in the collection is about 3.4%.
MEKK2mut PB1 HTS: signal of MEK5 binding to mutant human MEKK2 PB1 domain; bead flow cytometry, Alexa488-MEK5 binding to MEKK2 mutant; percent response, % at 10 µM; actives 0.35% (n = 290,000); AID 1530; in the data active = percent response above about 24%, passing the limit was not always enough
IMP-1 inhibitor: inhibitors of Pseudomonas aeruginosa IMP-1 metallo-beta-lactamase; purified IMP-1, nitrocefin hydrolysis, epi-absorbance fluorescence; inhibition, % at 5.6 µM; actives 0.45% (n = 290,000); AID 1556;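 active = inhibition above the mean plus 3 SD of all compounds in the same screening run, cut at about 4.5% in these data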
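assay system = purified recombinant IMP-1 metallo-beta-lactamase enzyme | schedule = 15 min preincubation plus 25 min reaction at 25 °C | signal = Epi-absorbance fluorescence, 480 nm excitation, 530 nm emission | read-out basis = percent inhibition from optical density relative to buffer-blank wells | controls = IMP-1 with DMSO as 0%, enzyme-free DMSO as 100%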
MEKK2 WT-MEK5: raises or lowers MEK5 binding to wildtype human MEKK2 PB1 domain; bead flow cytometry, Alexa488-MEK5 binding to MEKK2 WT; actives lie on both sides; actives 1.1% (n = 290,000); binding response (% of control), % at 10 µM; AID 1531; Q9Y2U5; in the data active = binding response below about 67% or above about 130%
VIM-2 inh: blocks Pseudomonas aeruginosa VIM-2 metallo-beta-lactamase; purified VIM-2, nitrocefin hydrolysis, epi-absorbance fluorescence; inhibition, % at 5.6 µM; actives 0.89% (n = 290,000); AID 1527;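 active = inhibition above the mean of all tested compounds plus 3 SD, cutoff set per screening run, cut at about 7.5% in these data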;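 also: red hydrolysis product quenches plate fluorescence so inhibitors raise well fluorescence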
MEKK3 PB1 HTS: modulators (inhibitors or enhancers) of MEK5 binding to human MEKK3 PB1 domain; AID 1529; binding response (% of control), % at 10 µM; Q99759; actives 1.4% (n = 290,000); bead-based flow cytometry, Alexa488-MEK5 binding to MEKK3; actives lie on both sides; 0 = blocked by unlabeled MEK5, 100 = vehicle;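 active = binding response more than 3 SD above or below the average of its plate-row segment, actives on both sides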;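 also: Alexa488 bead fluorescence after subtracting the streptavidin-only scavenger bead signal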
Target sequence (Q99759 whole entry, looked up, the tested form may be a part): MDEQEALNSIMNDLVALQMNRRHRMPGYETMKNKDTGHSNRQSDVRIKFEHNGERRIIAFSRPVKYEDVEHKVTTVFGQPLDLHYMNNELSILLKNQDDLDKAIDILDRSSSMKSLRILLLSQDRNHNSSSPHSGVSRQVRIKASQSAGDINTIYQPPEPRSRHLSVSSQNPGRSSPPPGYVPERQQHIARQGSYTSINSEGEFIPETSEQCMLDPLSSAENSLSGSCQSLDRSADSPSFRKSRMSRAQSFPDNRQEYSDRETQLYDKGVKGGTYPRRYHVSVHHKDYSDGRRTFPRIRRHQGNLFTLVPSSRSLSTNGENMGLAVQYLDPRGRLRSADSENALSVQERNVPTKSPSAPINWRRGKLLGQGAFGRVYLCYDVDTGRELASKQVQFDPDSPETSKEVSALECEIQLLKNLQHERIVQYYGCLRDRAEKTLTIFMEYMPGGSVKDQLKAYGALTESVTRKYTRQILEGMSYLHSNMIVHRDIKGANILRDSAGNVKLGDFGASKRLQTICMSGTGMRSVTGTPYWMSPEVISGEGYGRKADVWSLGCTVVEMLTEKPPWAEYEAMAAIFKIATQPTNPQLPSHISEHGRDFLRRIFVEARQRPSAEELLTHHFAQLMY
MEKK2wt confirm: raises or lowers MEK5 binding to wildtype human MEKK2, retest; bead flow cytometry, Alexa488-MEK5 binding to MEKK2 WT; actives lie on both sides; actives 2.4% (n = 5,900); shares compounds with MEKK3 PB1 HTS; binding response (% of control), % at 10 µM; in the data active = binding response below about 16% or above about 210%; inactive = in between
MEKK2mut confirm: signal of MEK5 binding to mutant human MEKK2, retest. actives 2% (n = 5,900). percent response, % at 10 µM. bead flow cytometry, Alexa488-MEK5 binding to MEKK2 mutant. shares compounds with MEKK3 PB1 HTS. AID 1893; in the data active = percent response mostly above about 71%, no sharp cut-off; inactive = mostly below about 38%;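 also: higher means compound restores mutant binding toward wildtype level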
MEKK3-MEK5 inh: confirmation of inhibitors of MEK5 binding to human MEKK3 | shares compounds with MEKK3 PB1 HTS | bead flow cytometry, Alexa488-MEK5 binding to MEKK3; active compounds read low | binding response (% of control), % at 10 µM | actives 1.8% (n = 5,900) | AID 1894;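 active = binding response below 72% of control, or above a set upper limit, though filed actives all read lower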;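 also: lower values mean stronger disruption of MEK5 binding to MEKK3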
Hits are given with their value; - = inactive; . = no result shown; [ ] = dose if it differs, or a comment.

SMILES | MEKK2mut PB1 HTS | IMP-1 inhibitor | MEKK2 WT-MEK5 | VIM-2 inh | MEKK3 PB1 HTS | MEKK2wt confirm | MEKK2mut confirm | MEKK3-MEK5 inh
COC(=O)[C@@H]1CCCN1C(=O)c1ccc(OC2CCN(Cc3ccccn3)CC2)cc1 | - | - | - | - | - | . | . | .
COC(=O)CC1C(=O)NCCN1C(=O)Nc1ccc(Cl)cc1 (configuration not stated) | - | - | 2.0[inhibitor] | - | - | - | - | -
Cc1cc(C(=O)Nc2ccccc2)oc(=O)c1 | - | - | - | - | 49[inhibitor] | - | - | -
COc1ccccc1NC(=O)CSc1nncn1-c1ccccc1 | - | - | - | - | - | . | . | .
CCOC(=O)C(NC(=O)c1ccccc1Cl)(Nc1ccc(C(F)(F)F)cc1)C(F)(F)F (configuration not stated) | - | - | - | - | 151 | - | - | -
Cc1nnc(SCC(=O)NCc2ccccc2Cl)n(N)c1=O | - | - | - | - | 130 | - | - | -
Cc1ccc(NC(=O)C[n+]2cc(-c3ccccc3)n3c2CCC3)cc1 | - | - | - | - | - | . | . | .
COc1ccc(NC(=O)Cn2nc([N+](=O)[O-])c(Cl)c2C)cc1OC | - | - | - | - | - | . | . | .
CCOC(=O)CC(NC(=O)c1cc2cccc(OC)c2oc1=O)c1cccc([N+](=O)[O-])c1 (configuration not stated) | - | - | - | - | 135 | - | - | -
Cn1c(=O)oc2cc(S(=O)(=O)NCc3ccc(Cl)cc3)ccc21 | - | - | -6.0[inhibitor] | - | 0.0[inhibitor] | - | - | -
NC(=O)[C@@H]1CCCN1C(=O)c1ccc2nc(Cc3ccccc3F)oc2c1 | - | - | - | - | - | . | . | .
O=C(O)CSCC(=O)Nc1ccc(Cl)cc1C(F)(F)F | - | - | - | - | - | . | . | .
COC(=O)CSc1nnc(CNC(=O)c2cccc(C)c2)n1-c1ccccc1OC | . | - | . | - | . | . | . | .
O=C(NCCS(=O)(=O)c1ccc(Br)cc1)c1ccc(Cl)cc1 | - | - | - | - | - | . | . | .
O=C(CSc1nc(-c2ccccc2)nc2ccccc12)Nc1cccc(C(=O)O)c1 | - | - | 6.0[inhibitor] | - | 4.0[inhibitor] | - | - | -
CCn1c(=N)c(C(=O)NC)cc2c(=O)n3cccc(C)c3nc21 | - | . | - | . | - | . | . | .
CCOc1ccc(C(C#N)N2CCOCC2)cc1OC (configuration not stated) | - | - | 2.0[inhibitor] | - | 2.0[inhibitor] | - | - | -
C=CCn1c(SCC(=O)O)nnc1-c1cccc(Cl)c1 | - | - | - | - | - | . | . | .
CCOC(=O)N1CCN(S(=O)(=O)c2ccc(C(=O)N(CCCN(C)C)c3nc4ccc(Cl)cc4s3)cc2)CC1 | 30.0 | - | 153.0 | - | - | - | - | -
CC(=O)c1cccc(N(C(=O)Cn2nnc3ccccc32)C(C(=O)NC2CCCCC2)c2cn(C)nc2C)c1 (configuration not stated) | - | - | - | - | - | . | . | .
CNS(=O)(=O)c1cccc(C(=O)OCC(=O)/C=C2/N(C)c3ccccc3C2(C)C)c1 | - | - | - | - | 131 | - | - | -
C[C@H]1CCC[C@]2(O[C@@H](CCO)C[C@H](O)[C@H]2O)O1 | - | - | - | - | - | . | . | .
Cc1noc(C)c1COc1cccc(C(=O)OCC(=O)NCCN2C(=O)CSC2=O)c1 | - | - | - | - | - | . | . | .
Fc1ccc(CSc2ccc3nnc(-c4cccs4)n3n2)cc1 | - | - | - | - | - | . | . | .
O=C(CSc1nc2ccccc2[nH]1)N=Nc1c(O)[nH]c2ccccc12 | - | - | - | - | - | . | . | .
SMILES | MEKK2mut PB1 HTS | IMP-1 inhibitor | MEKK2 WT-MEK5 | VIM-2 inh | MEKK3 PB1 HTS | MEKK2wt confirm | MEKK2mut confirm | MEKK3-MEK5 inh
CCN(Cc1ccccc1)C(=O)c1cc(COc2c(F)cccc2F)on1 | - | - | - | - | - | . | . | .
CC1(c2ccc(OC(F)F)cc2)NC(=O)N(CC(=O)Nc2ccc(OC(F)F)cc2)C1=O (configuration not stated) | - | - | - | - | - | . | . | .
COc1ccc(-c2nn(-c3ccccc3)cc2/C=C/C(=O)OCC(=O)Nc2cccc(C#N)c2)cc1 | - | - | - | - | 130 | - | - | -
O=C(COc1ccc2ccccc2c1Br)Nc1ccncc1 | - | - | - | - | - | . | . | .
COc1cc(/C=N/NC(=S)NCCc2ccccc2)cc(OC)c1OC | - | - | - | - | - | . | . | .
CSc1ccc(CN(C)CC(=O)Nc2ccccc2Br)cc1 | - | - | - | - | 132 | - | - | -
CC(=O)c1c(N2CCN(c3ccccc3)CC2)nc(=S)n(-c2ccccc2)c1C | - | - | 23.0[inhibitor] | - | - | - | - | -
COc1ccc(NC(=O)C2CCC(C)(C(=O)O)C2(C)C)cc1 (configuration not stated) | - | - | - | - | - | . | . | .
COc1ccc(S(=O)(=O)N2CCN(C(=O)CN3C(=O)NC4(CCCC4)C3=O)CC2)cc1 | - | - | - | - | - | . | . | .
CCC(=O)c1ccc(OCC(O)CN2CCN(C(c3ccccc3)c3ccccc3)CC2)cc1 (configuration not stated) | - | - | 158.0 | - | - | - | - | -
Cc1cccc(C)c1-n1c(=O)n(Cc2ccccc2)c(=O)c2[nH]cnc21 | - | - | - | - | - | . | . | .
COc1ccc(N2C(=O)C3C4c5ccccc5C(C=Nc5ccc(C)cc5C)(c5ccccc54)C3C2=O)cc1 (configuration not stated) | - | - | - | - | - | . | . | .
CCOCC(=O)Nc1cc(C(=O)Nc2cccc(C)c2C)ccc1Cl | - | - | - | - | - | . | . | .
O=C(COC(=O)c1ccccc1C(=O)c1ccccc1)NCCc1ccc(Cl)cc1Cl | - | - | - | - | 130.0 | - | - | -
CCO[C@@H]1OC(C(=O)NC2CC2)=C[C@H](c2c[nH]c3ccccc23)[C@H]1CCCO | - | . | - | . | 82[inhibitor] | - | - | -
CCc1c(C)sc(NC(=O)/C=C/C(=O)O)c1C(N)=O | - | - | - | - | - | . | . | .
CCc1cc2cc(C)cc(C)c2nc1Cl | - | - | - | - | 138.0 | - | - | -
C(=C\c1ccc2ccccc2n1)/c1ccccc1 | - | - | 34[inhibitor] | - | 40[inhibitor] | - | - | -
CCOC(=O)N1CCN(C(=O)C2CCN(C(=O)c3cc(OC)cc(OC)c3)CC2)CC1 | - | - | - | - | 142.0 | - | - | -

High-throughput results: PubChem BioAssay, several laboratories
